# High-throughput results as filed in PubChem BioAssay.
# Shown are actives, neighbours in structure and some others; about 3.8% of the full set was active somewhere.
# B2AR ag: human beta-2 adrenergic receptor agonism by FAP. response, % (concentration not given with the values). P07550. AID 504454. actives 0.43% (n = 340,000). Am2.2-beta2AR cells, FAP receptor internalization, flow cytometry;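 active = response above a set limit, near 3 SD of response in nonfluorescent compounds, cut at about 42% in these data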
# Target sequence (P07550 whole entry, looked up): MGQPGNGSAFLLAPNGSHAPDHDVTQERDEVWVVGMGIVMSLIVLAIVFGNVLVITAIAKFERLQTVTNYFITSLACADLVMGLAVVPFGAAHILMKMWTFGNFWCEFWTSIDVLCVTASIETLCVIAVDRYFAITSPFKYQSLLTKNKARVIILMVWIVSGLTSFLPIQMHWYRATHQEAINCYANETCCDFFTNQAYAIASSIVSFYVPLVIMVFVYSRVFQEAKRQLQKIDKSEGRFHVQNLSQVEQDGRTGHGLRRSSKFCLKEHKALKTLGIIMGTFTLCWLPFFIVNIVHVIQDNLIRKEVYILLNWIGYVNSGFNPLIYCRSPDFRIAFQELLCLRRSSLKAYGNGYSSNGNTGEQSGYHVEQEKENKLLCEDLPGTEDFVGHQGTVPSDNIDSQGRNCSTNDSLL
# MPTP block: permeability transition pore inhibition; isolated mouse mitochondria, Ca2+ swelling absorbance, 30 min; inhibition, % at 10 µM; actives 1.4% (n = 360,000); AID 602449;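 active = inhibition of 50% or more, scaled per plate between neutral and stimulator controls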;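 note: 0% = DMSO wells given calcium and 100% = 1 mM EGTA wells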
# Exocytosis inh: blocks lytic granule exocytosis | TALL-104 LAMP-1 surface exposure, flow cytometry; cells stimulated with thapsigargin and PMA | inhibition, % at 10 µM | actives 0.66% (n = 360,000) | AID 651702;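 active = inhibition above about 55%, limit read from the data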
# V-ATPase pH: alters yeast V-ATPase proton transport; S. cerevisiae, pHLuorin cytosolic pH fluorescence; response, % at 10 µM; actives 0.37% (n = 350,000); AID 504577; in the data active = response mostly above about 7.3%, no sharp cut-off; inactive = mostly below about 5.4%; note: actives read high
# T cell modulator: T cell immune modulation candidate | 2C CD8+ T cell-vesicle binding, flow cytometry; hits give low values | response (vesicle binding), % at 7 µM | actives 0.068% (n = 330,000) | AID 2052;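 active = response, share of CD8 T cells binding vesicles, and their 90th percentile fluorescence all below set limits, cut at about 80% in these data, passing the limit was not always enough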;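 note: values below 100% mean blocked vesicle binding to the CD8+ T cells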
#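 System: murine 2C transgenic CD8+ T lymphocytes; also added: QL9-loaded Drosophila micro-vesicles; times: binding 1.5 h at 37 °C; measured by: flow cytometry, PE anti-B7-1 (FL2) versus Alexa647 anti-CD8 (FL8), PFA-fixed; control set: Peptide-free naked vesicles (low) and QL9 vesicles with 0.7% DMSO vehicle (high)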
# rCAG binder: r(CAG) repeat RNA binding. TO-PRO-1 dye displacement fluorescence. inhibition, % at 3 µM. actives 1.3% (n = 370,000). AID 651821;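 active = inhibition above the plate cutoff, the mean of all test compounds on that plate plus 3 SD, cut at about 35% in these data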;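 note: 0% = DMSO alone and 100% = 100 µM mitoxantrone as full dye displacement; higher means more dye released from RNA so lower well fluorescence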
# Rh123 counter: mitochondrial membrane potential, counter-screen. inhibition, % at 10 µM. actives 78% (n = 5,000). shares compounds with MPTP block. isolated mitochondria, Rhodamine 123 fluorescence; in the data active = inhibition above about 22%;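 note: 0% = DMSO vehicle and 100% = positive control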
# MPTP swell DR: MPTP inhibition, dose response swelling confirmation; shares compounds with MPTP block; isolated mitochondria swelling, absorbance; IC50, µM; actives 58% (n = 780); AID 651561; in the data active = IC50 below about 20 µM
# MPTP cs DR: counter-screen for mitochondrial permeability transition pore inhibitors, dose response; actives 49% (n = 780); shares compounds with MPTP block; IC50, µM; isolated mitochondria counterscreen, fluorescence read-out; in the data active = IC50 below about 80 µM
# * marks the source's active call; other numbers are inactive results; i = inactive; / = not tested or not shown; ! = a repeat was not active.
SMILES,B2AR ag,MPTP block,Exocytosis inh,V-ATPase pH,T cell modulator,rCAG binder,Rh123 counter,others
CCOc1ccc(CNC(=S)NCc2ccc(OCC)cc2)cc1,-7.1,3.7,0.8,0.9,262.7,-1.7,/,
N=c1n(Cc2ccccc2)c2ccccc2n1CC(O)COc1ccc(Cl)cc1Cl (configuration not stated),28.9,73.6*,50.3,-6.3,/,14.9,15.5,
CC[C@@H](CCCc1ccccc1OC)CCS(=O)(=O)C(C)(C)C,/,/,/,/,/,0.6,/,
c1ccc(-c2csc3ncnc(NCC4COc5ccccc5O4)c23)cc1 (configuration not stated),-9.3,97.0*,5.5,-0.5,143.8,5.2,85.0*,
C=CC(=O)NC1CCCCN(C(C)C)C1=O (configuration not stated),/,/,/,/,/,9.2,/,
CC(=O)CC[C@H]1CC[C@]2(CCCN(C(=O)C3CCCCC3)C2)O1,/,/,/,/,/,0.9,/,
CC(C)C[C@@H]1COc2cc(Br)ccc2S(=O)(=O)N1Cc1cn(Cc2ccc(Br)cc2)nn1,/,/,/,/,/,0.7,/,
COc1ccc(/C=N/N=C2/NC(=O)C(CC(=O)O)S2)cc1OCc1ccc(Cl)cc1 (configuration not stated),-0.7,1.1,0.1,0.7,227.3,25.8,/,
COc1ccccc1C(=O)N1CCN(C(=O)[C@@H](Cc2ccccc2)NC(=O)[C@H]2O[C@@H](n3ccc(=O)[nH]c3=O)[C@H](O)[C@@H]2O)CC1,/,/,/,/,/,2.0,/,
Cc1ccc(-c2cc(C(=O)N=Nc3c(O)[nH]c4ccccc34)[nH]n2)cc1C,/,/,/,/,/,26.7,/,
Nc1nc(Cn2nnc(-c3ccccc3Cl)n2)nc(N2CCOCC2)n1,-3.0,0.4,-3.4,-2.4,i,-3.7,/,
CCOC(=O)c1sc(NC(=O)CSc2nc3c(cc2C#N)CCCCC3)c(C#N)c1C,4.0,91.2*,-3.7,1.3,232.5,2.0,3.7,MPTP swell DR=>100;MPTP cs DR=9.79*
FC(F)(F)c1ccc(NC(=S)NCc2ccccc2)cc1,-2.1,97.4*,0.3,-1.3,426.5,0.6,94.6*,
CC1CCC(NC(=O)c2cccc(S(=O)(=O)N3CCN(c4ccccc4)CC3)c2)CC1 (configuration not stated),-2.5,76.4*,0.0,-2.3,951.9,1.5,18.0,MPTP swell DR=i;MPTP cs DR=>80
Cc1ccc(CN2CCCCC(NC(=O)c3cccc(F)c3)C2=O)cc1 (configuration not stated),/,/,/,/,/,0.5,/,
Cc1cccc(C)c1NC(=O)CSc1nc(COc2ccccc2)nc2ccccc12,-16.3,2.7,-0.1,-0.6,249.5,-0.9,/,
Cc1ccc(SCCNC(=S)Nc2ccccc2)cc1,-5.8,6.2,6.2,-1.0,380.2,2.1,/,
O=C(CSc1ccccc1C(=O)O)c1ccc(Cl)cc1,-4.7,-0.6,-8.9,-1.9,349.1,1.9,/,
FC(F)Sc1ccc(NC(=S)NCC2CCCCC2)cc1,2.2,103.1*,0.4,-2.7,819.3,4.4,80.0*,
O=C(Cc1sc(-c2ccccc2)nc1-c1ccccc1)Nc1ccc(Cl)cc1,-0.1,68.6*,2.0,-5.6,263.9,4.0,6.3,MPTP swell DR=12.4*;MPTP cs DR=<2.5*
CCCNC(=S)Nc1ccc(Oc2ccccc2)cc1,-2.8,58.1*,4.0,-0.7,226.9,-0.9,64.5*,
CCOC(=O)c1sc(NC(=O)c2cc(-c3ccccc3)nc3ccccc23)c(C#N)c1C,39.0,107.0*,10.4,0.8,163.4,21.3,78.2*,
COC(=O)c1cc(-c2ccc(Cl)s2)c(=O)n2c1CCC2,/,/,/,/,/,2.1,/,
O=C(Nc1ccc(C(F)(F)F)cc1)C1CCN(S(=O)(=O)c2ccc(N3CCCC3=O)cc2)CC1,-0.2,92.1*,-1.7,1.3,78.4,3.0,88.5*,
O=C(CSc1ncnc2ccccc12)c1ccc2c(c1)OCCO2,-1.1,58.5*,5.4,-3.1,269.5,3.8,65.0*,
SMILES,B2AR ag,MPTP block,Exocytosis inh,V-ATPase pH,T cell modulator,rCAG binder,Rh123 counter,others
O=S(=O)(c1ccc(N2CCCC2)cc1)C(F)(F)F,1.7,90.7*,-4.7,1.8,154.2,-1.6,68.1*,
C=CCN1CC(COc2ccc(OC)cc2)OCCS1(=O)=O (configuration not stated),/,/,/,/,/,1.4,/,
Cc1ccc(C(C)C)c(OCC(=O)Nc2ccccc2N2CCN(C)CC2)c1,2.8,83.1*,6.2,0.3,226.4,-10.4,-7.2,MPTP swell DR=i;MPTP cs DR=>80
Cc1ccc(SCc2nc3ccccc3n2CC(=O)Nc2ccc(Cl)cc2)cc1,-1.1,86.8*,3.9,-4.7,213.4,18.8,86.8*,
Cc1ccc(C(=O)NCCSCc2ccc(Cl)cc2Cl)cc1[N+](=O)[O-],-4.7,68.4*,-2.4,-0.7,141.2,5.3,78.4*,
CCn1c(COc2ccc(C)cc2)nnc1SCc1nc2ccccc2[nH]1,-6.6,-0.1,-1.0,-0.4,485.6,-3.3,/,
Cc1ccc(CNC(=O)c2cc(-c3cc(C)cc(C)c3O)n[nH]2)cc1,0.6,88.0*,-8.7,-5.5,199.6,11.8,72.8*,
Cc1ccc(N/N=C(\C#N)C(=O)c2ccsc2)cc1,2.7,51.7*,5.9,-0.9,398.3,21.9,71.9*,
COc1ccc(NC(=O)NCCCN2CCN(c3ccc(F)cc3)CC2)cc1OC,/,/,/,/,/,3.1,/,
Cn1ncc(Cl)c1C(=O)NC(=S)Nc1sc2c(c1C#N)CCCCC2,10.1,90.0*,6.9,-0.3,458.1,2.3,19.0,MPTP swell DR=i;MPTP cs DR=<2.5*
Cc1cc(=O)[nH]c(SCC(=O)C23CC4CC(CC(C4)C2)C3)c1C#N,5.2,85.3*,1.0,1.2,411.3,31.3,84.4*,
c1ccc(-c2sc3ccccc3c2-c2ccc(OCCN3CCOCC3)cc2)cc1,-4.3,2.4,-2.8,-1.5,463.2,/,/,
CCCCSc1nc(C)cc(SCC(=O)N/N=C/c2ccccc2)n1,-12.8,4.2,7.9,-1.2,430.3,-2.0,/,
S=C(NCCSCc1ccc(Cl)cc1Cl)Nc1ccccc1,15.8,96.9*,4.0,3.4,194.4,-1.4,105.0*,
Cc1ccc([N+](=O)[O-])cc1N=Nc1c(C)[nH]n(C(N)=S)c1=O,2.6,5.7,-2.9,-1.4,174.0,2.9,/,
CCc1ccc(O)c(CNCCNCc2cc(CC)ccc2O)c1,26.8,95.4*,-0.9,-1.5,185.4,2.5,3.6,
COc1cc(C)ccc1S(=O)(=O)NC(=O)C1(C)CCN1C(=O)Cc1ccccc1Cl (configuration not stated),/,-0.1,-3.1,/,/,5.3,/,
CC[C@@H]1C=C(C(=O)O)[C@H](c2ccc(Br)cc2)N1S(=O)(=O)c1ccc(C)cc1,1.1,-0.1,-5.0,1.6,i,27.4,/,
C[C@H]1COc2cc(Br)ccc2S(=O)(=O)N1Cc1cn(Cc2ccco2)nn1,/,/,/,/,/,1.1,/,
NS(=O)(=O)c1ccc(NC(=S)Nc2ccc(S(=O)(=O)N3CCCC3)cc2)cc1,8.8,-1.0,-1.7,3.6,174.8,4.8,/,
COc1ccc(Br)cc1CSC(=N)N,0.9,1.8,1.6,-0.1,196.6,0.1,/,
